Screening data: PubChem, several laboratories
The list is not random: actives were taken first. Their share in the collection is about 5%.
CSC inhib – cancer stem cell inhibition; cancer stem cell-like cells viability, luminescence; inhibition, % at 7.5 µM; 300,000 compounds, 1.1% hits; AID 2717; in the data active = inhibition above about 75%; tested in HMLE shEcad cells
Mdm2-MdmX inh – inhibitors of human Mdm2/MdmX interaction; 330,000 compounds, 3% hits; SaOS-2 split-luciferase Mdm2/MdmX complementation, luminescence; inhibition, % at 8 µM;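 active = inhibition of at least 50% at 8 µM in the primary screen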
XBP1 UPR activ – activators of adaptive arm of unfolded protein response (XBP1) | CHO-XBP1 luciferase reporter, IRE1-XBP1 UPR activation, luminescence; percent of tunicamycin response, DMSO as zero | activation, % at 20 µM | 330,000 compounds, 0.33% hits;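 active = versus positive control, 20 µM dose yields 30% or more activation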;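 also: 100% = tunicamycin at 10 µg/mL and 0% = DMSO only wells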
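Test system: CHO-XBP1 luciferase reporter cells | Buffer or medium: Serum-containing F12 medium, 10% FBS | Schedule: 6 h compound exposure at 37 °C, 5% CO2 | Detection: Steady-Glo luciferase glow luminescence, 10 min after reagent addition | Read-out basis: Activation, % of tunicamycin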
CHOP UPR activ – apoptotic UPR (CHOP) activation; activation, % at 10 µM; AID 449763; 330,000 compounds, 0.34% hits; CHO-CHOP luciferase reporter, luminescence; percent of tunicamycin response over DMSO baseline;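 active = at 10 µM dose, activation of 40% or more, normalized to positive control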;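 also: 100% = tunicamycin at 10 µg/mL and 0% = DMSO alone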
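Material: CHO-CHOP cells, stable luciferase reporter of PERK-eIF2a-CHOP signalling; quantity: 500 reporter cells seeded per well; buffer or medium: F12 medium containing 10% fetal bovine serum; compound: one dose, 10 µM in 0.5% DMSO; incubation: 6 h compound treatment, 37 °C; measured by: Steady-Glo luciferase luminescence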
T cruzi repl – T. cruzi replication inhibition; inhibition, % (concentration not given with the values); 300,000 compounds, 1.4% hits; T. cruzi beta-gal in NIH3T3, luminescence, 90 h;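 active = mean inhibition across valid replicates above about 55%, limit read from the data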;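 also: signal also drops with host cell toxicity which is not excluded here; 0% = plate median of DMSO wells and 100% = zero luminescence signal; higher percent means less beta-gal luminescence so fewer parasites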
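Incubation – ≥90 h infection period, 3 h prior cell attachment · System – NIH/3T3 fibroblasts plus reporter T. cruzi · Doses – compound pinned at 50 nL/well, DMSO · Read-out basis – percent inhibition of parasite-derived β-gal signal · Signal – luminescent β-galactosidase signal after 60 min lysis · Also added – 5000 T. cruzi trypomastigotes/well · Medium – Low-serum DMEM with 2% FBS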
Beta apoptosis – beta cell apoptosis inhibition | 300,000 compounds, 0.8% hits | INS-1E cytokine-induced death, ATP luminescence, 48 h; percent of positive-control rescue, neutral wells zero | protection from apoptosis, % (test concentration not listed);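 active = Every replicate reaches about 75%, or at least half do and their mean reaches it too, limit read from the data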;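 also: 0% = cytokine-treated negative control wells and 100% = positive control rescue; higher means more ATP so stronger rescue from cytokine killing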
Active calls of the source: *; u = inconclusive; x = no result given.

SMILES	CSC inhib	Mdm2-MdmX inh	XBP1 UPR activ	CHOP UPR activ	T cruzi repl	Beta apoptosis
Cc1cc(NC2CCCCC2)nc(NCc2ccccc2)n1	16	28	0	1	58*	104*
CC1S/C(=N\N=C\c2cccc([N+](=O)[O-])c2)N(C(C)(C)C)C1=O (centres undefined)	81*	17	-3	0	8	11
CCOC(=O)CCC(=O)Nc1ccc(S(=O)(=O)Nc2cc(OC)nc(OC)n2)cc1	-6	22	-5	-1	-14	-2
O=C(CN1CCN(c2ccc(Cl)cc2)CC1)Nc1cccc(F)c1	-1	-3	-4	1	6	-1
COc1ccc(C2CC(c3ccccc3)=NN2C(=O)COC(=O)c2nc3nc(C)cc(C)n3n2)cc1 (centres undefined)	-26	-6	-1	2	70*	-3
CCCN(CCC)CCNC(=O)c1cc2c(-c3ccc(Cl)cc3)nn(C)c2s1	102*	24	0	1	53	53
CN1Cc2cccc3c2C(Cc2ccccc2S3)C1 (centres undefined)	-11	23	1	0	58*	-11
C/C(=N/Nc1nc(-c2ccccc2)cc(-c2ccc(F)cc2)n1)c1cccc(N)c1	43	42	8	13	25	79*
CCOC(=O)c1c(NC(=O)c2cc(-c3ccc(Cl)s3)nc3ccccc23)sc(C(N)=O)c1C	14	x	x	x	-18	77*
COc1ccccc1/C=C1\SC(=S)N(CCC(=O)NCCCn2ccnc2)C1=O	100*	7	-8	-1	0	x
CCn1c(=O)cc(SCC(=O)Nc2ccc(Cl)cc2)c2ccccc21	-4	31	3	1	15	x
COc1ccccc1N1CC(C(=O)Nc2ccccc2N2CCCC2)CC1=O (centres undefined)	-8	12	0	0	-6	2
COc1cc2cccc(OC)c(=O)c2c(O)c1OC	13	-40	3	2	1	-1
CC(=O)c1c(C(C)=O)c(C)n(Cc2ccccc2)c1C	-12	0	-5	-2	-20	-4
Cc1ccccc1Cc1c(C)nc2c(C(=O)NCc3ccc4c(c3)OCO4)cnn2c1C	-1	-5	0	1	29	4
COc1cc([N+](=O)[O-])ccc1NC(=O)CN1CCOCC1	10	-16	-2	0	-2	-4
COc1ccccc1NC(=O)c1ccc(CS(=O)(=O)c2ccc(C)cc2)cc1	4	30	0	1	0	-2
COc1ccc(C(CNC(=O)c2oc3c(Cl)cccc3c2C)N2CCCC2)cc1 (centres undefined)	-2	17	-2	0	17	-1
CCc1nc2ccccc2c(C(=O)OCc2nc3ccccc3c(=O)[nH]2)c1C	52	17	3	-1	x	-7
c1ccc(C(c2nnnn2C2CCCC2)N2CCN(c3nc4ccccc4s3)CC2)cc1 (centres undefined)	-10	18	-2	-1	71*	-5
O=C(Cn1ccnc1)c1ccc(Cl)cc1	1	22	-1	-1	59*	0
O=C1CCC(=O)N1CC(=O)N1CCCc2ccccc21	x	-4	-2	2	3	-2
CCOc1ccc(S(=O)(=O)N2CCN=C2c2ccccc2)cc1	117*	46	-1	2	-7	5
Cn1nc(-c2ccccc2F)c2cc(C(=O)Nc3ccc4c(c3)OCCO4)sc21	77*	46	4	3	22	50
Cc1ccc(CC(=O)Nc2ncc([N+](=O)[O-])s2)cc1	8	-83	-5	3	69*	20
SMILES	CSC inhib	Mdm2-MdmX inh	XBP1 UPR activ	CHOP UPR activ	T cruzi repl	Beta apoptosis
Cc1nc2ccccc2c2oc(C(=O)Nc3ccc(C(C)C)cc3)cc12	x	35	2	0	u	79*
Cc1cc(C)c2cc(C#N)c(SCC(=O)NCC3CCCO3)nc2c1 (centres undefined)	-1	-12	-2	-1	6	3
C/C(N)=C(/C#N)C(=O)CSc1nc2cc(Cl)ccc2c(=O)n1Cc1ccco1	31	19	-2	-2	59*	-15
CCN(CC)C(=O)Cn1c(=O)n(-c2ccccc2)c(=O)c2c3c(sc21)CCC3	-6	-11	0	-1	5	-3
CC(C)Oc1cccc(C(=O)C2CCCN(Cc3cnn(C(C)C)c3)C2)c1 (centres undefined)	6	-14	1	2	78*	x
CCn1c(SCC(=O)Nc2ccc(Cl)cc2)nc2nc3c(cc2c1=O)CCCC3	-3	31	1	-1	4	1
O=C(NC1CCCCC1)c1ccc(S(=O)(=O)NCc2ccco2)cc1	-8	13	2	1	-22	-2
CC1CCCCC1NC(=O)CNC(=O)c1cccs1 (centres undefined)	-4	-14	0	4	-2	-1
Cc1c(C(=O)NCC2CCCO2)oc2ccc(S(=O)(=O)N3CC(C)CC(C)C3)cc12 (centres undefined)	3	-6	-2	1	14	x
CCc1ccc(NC(=O)C2CCCN2S(=O)(=O)c2ccc3c(c2)n(C)c(=O)c(=O)n3C)cc1 (centres undefined)	-6	11	-1	-1	6	-2
CC(C)(C)c1ccc(OCCOc2ccc(C(C)(C)C)cc2NC=O)c(NC=O)c1	x	32	7	5	59*	x
CCOC(=O)/C(C)=C1\NC(C)(C)Cc2ccccc21	x	x	x	x	62*	x
C[C@@]12C(=O)Nc3ccc(Br)cc3C(=O)N1[C@H]1c3cc(Br)ccc3OC[C@@H]1[C@@H]2c1ccccc1	-1	27	0	2	x	16
CC1CCN(C(=O)C(=O)c2cn(CC(=O)N3CCCCCC3)c3ccccc23)CC1	x	18	-6	3	55*	5
Cc1cc(C(=O)COC(=O)C2=COCCO2)c(C)n1-c1ccc2c(c1)OCO2	-19	-76	0	4	-13	-3
Cc1ccccc1N=Nc1ccc(O)c2ncccc12	99*	x	x	x	42	99*
c1ccc(N2CCN(c3ccccc3)C2c2cccnc2)cc1	-3	9	-1	1	36	0
Cc1ccc(OCCCCN(C)Cc2ccccc2)c(Br)c1	94*	-4	2	-4	17	1
COc1ccc2c(COC(=O)c3cccc(S(=O)(=O)NCC(C)C)c3)cc(=O)oc2c1	0	9	-3	6	5	-5
